Bioassay records as filed in PubChem.
Rows were chosen to be rich in hits. Some 3.7% of all compounds tested hit in one or more screens of this group.
NPY Y2 blocker: antagonists of human neuropeptide Y receptor Y2. 0.99% of 140,000 active. inhibition, % at 2.7 µM. P49146. AID 793. NPY-Y2 expressing cells, antagonist mode;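 also: 0% = vehicle with agonist challenge and 100% = reference antagonist with challenge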
NPY Y1 blocker: NPY-Y1 (human) receptor antagonism | inhibition, % at 3.6 µM | 1% of 200,000 active | P25929 | HEK293-CNG Y1 cells, membrane potential fluorescence; NPY at EC95, then isoproterenol;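 active = inhibition above the campaign mean inhibition of all tested compounds plus 3 SD, cut at about 20% in these data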;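 also: 0% = DMSO wells given NPY plus isoproterenol and 100% = isoproterenol alone without NPY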
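Material: HEK293 Y1/CNG channel cell line | Also added: NPY (25 nM), isoproterenol (1 µM), Ro 20-1724 (25 µM) | Compound: One concentration, 3.6 µM, in 0.4% DMSO | Schedule: 3 h dye uptake, 1 h room-temperature compound, 45 min post-isoproterenol | Signal: Membrane-potential fluorescent dye readout | Read-out: % inhibition of NPY effect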
Furin inhibitor: inhibitors of human furin | P09958 | purified furin, fluorogenic substrate cleavage | inhibition, % at 20 µM or 30 µM | 0.061% of 220,000 active | AID 463115; in the data active = inhibition above about 25%
NPY-Y1 PAM-ag: human NPY-Y1 potentiation or agonism, primary screen | NPY-Y1 expressing cells, potentiator/agonist activation | P25929 | 0.37% of 220,000 active | activation, % at 3.6 µM; in the data active = activation above about 33%, passing the limit was not always enough;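 also: cells stimulated with NPY at EC10 then isoproterenol at EC100; 0% = low agonist plus stimulus and 100% = saturating agonist plus stimulus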
NPY2 pot ag: human NPY-Y2 potentiation or agonism, primary screen | P49146 | cells expressing NPY-Y2, potentiator/agonist read-out | activation, % at 3.6 µM | 0.45% of 220,000 active | AID 1359; in the data active = activation above about 27%;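 also: cells stimulated with NPY near EC25 plus isoproterenol at EC100; 0% = vehicle plus submaximal agonist and 100% = vehicle plus saturating agonist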
Cl transport mod: KCC2 (human) Cl- transport modulation | Q9H2X9 | KCC2 cells, thallium flux FluoZin-2 fluorescence | B-score of Tl+ flux slope (higher = more flux/activation; lower = inhibition) at 10 µM | 2.2% of 190,000 active | AID 1456;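 active = thallium flux slope and its plate-corrected score both differing from the plate sample mean at a set confidence after two filtering rounds, in either direction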;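 also: slope of fluorescence scaled to starting intensity during 10 to 20 s after thallium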
Target sequence (Q9H2X9 whole entry, looked up): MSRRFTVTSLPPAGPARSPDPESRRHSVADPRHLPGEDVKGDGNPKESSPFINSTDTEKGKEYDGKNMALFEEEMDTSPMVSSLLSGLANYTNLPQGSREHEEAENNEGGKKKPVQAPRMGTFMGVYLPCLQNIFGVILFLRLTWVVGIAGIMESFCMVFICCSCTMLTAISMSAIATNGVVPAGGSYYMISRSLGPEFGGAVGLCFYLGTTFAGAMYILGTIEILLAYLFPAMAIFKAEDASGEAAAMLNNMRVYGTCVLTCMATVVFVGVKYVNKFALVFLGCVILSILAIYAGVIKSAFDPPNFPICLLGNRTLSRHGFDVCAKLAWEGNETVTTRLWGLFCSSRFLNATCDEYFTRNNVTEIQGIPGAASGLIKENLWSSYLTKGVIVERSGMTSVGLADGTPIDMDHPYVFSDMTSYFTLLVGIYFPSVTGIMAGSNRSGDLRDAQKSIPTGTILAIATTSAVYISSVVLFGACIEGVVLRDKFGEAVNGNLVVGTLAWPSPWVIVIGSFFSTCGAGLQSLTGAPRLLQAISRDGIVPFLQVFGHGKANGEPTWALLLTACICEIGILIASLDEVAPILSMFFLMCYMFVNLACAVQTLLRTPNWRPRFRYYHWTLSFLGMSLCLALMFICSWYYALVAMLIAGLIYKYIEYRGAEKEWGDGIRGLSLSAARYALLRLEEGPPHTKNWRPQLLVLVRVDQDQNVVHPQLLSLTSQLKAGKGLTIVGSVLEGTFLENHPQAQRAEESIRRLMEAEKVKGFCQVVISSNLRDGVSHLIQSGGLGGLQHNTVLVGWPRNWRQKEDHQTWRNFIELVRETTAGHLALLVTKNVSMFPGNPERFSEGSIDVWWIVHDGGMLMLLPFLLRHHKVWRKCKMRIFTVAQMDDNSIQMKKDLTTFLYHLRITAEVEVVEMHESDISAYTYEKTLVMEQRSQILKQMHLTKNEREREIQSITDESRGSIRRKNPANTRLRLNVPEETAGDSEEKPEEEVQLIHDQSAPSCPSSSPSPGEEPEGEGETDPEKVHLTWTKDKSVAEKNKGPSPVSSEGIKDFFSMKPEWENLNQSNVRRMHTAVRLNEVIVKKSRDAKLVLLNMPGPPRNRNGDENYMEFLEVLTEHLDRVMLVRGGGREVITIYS
NPY1 antag conf: confirmation of human neuropeptide Y receptor Y1 antagonists. shares compounds with NPY Y1 blocker. HEK293-CNG NPY-Y1, membrane potential fluorescence, cAMP; NPY challenge against isoproterenol-raised cAMP. inhibition, % at 3.6 µM. 21% of 1,200 active. AID 1254; in the data active = inhibition above about 20%;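 also: 0% = vehicle with agonist plus stimulus and 100% = stimulus alone without agonist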
NPY2 antag ctr: human NPY-Y2 antagonism in NPY-Y1 counter-screen. shares compounds with NPY Y1 blocker. HEK293 NPY-Y2 CNG membrane potential fluorescence; cells given NPY, then isoproterenol. inhibition, % at 3.6 µM. 28% of 1,200 active. AID 1255;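 also: 0% = DMSO with agonist challenge and 100% = reference antagonist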
* hit, by the source's call; x = not tested or not shown. Rule as the data show it, unless noted: active = inhibition above about 17%; inactive = the rest.

SMILES	NPY Y2 blocker	NPY Y1 blocker	Furin inhibitor	NPY-Y1 PAM-ag	NPY2 pot ag	Cl transport mod	NPY1 antag conf	NPY2 antag ctr
CCCCNC(=S)N(C)/N=C/c1ccc2c(c1)OCO2	10	22*	-2	-21	-17	-0.28	9	11
COc1ccc(-c2nc(CN3CCN(c4cc(C)nc(C)c4)CC3)c(C)o2)c2ccccc12	x	23*	-81	-23	-9	1.5	15	29*
Cn1c2c(c(=O)n(C)c1=O)C(C(F)(F)F)(C(F)(F)F)N=C(CCC1CCCCC1)N2	10	22*	-1	-35	-9	0.67	18	40*
COc1ccc(-n2cc(CNC3CCN(C)CC3)c(-c3cccc(F)c3)n2)cc1	x	22*	-29	-20	-41	1.8	17	24*
Fc1ccc2nc(C3CCCCN3Cc3nc(CC4CC4)no3)[nH]c2c1 (configuration not stated)	x	39*	-23	-15	-6	-0.46	9	11
CCN(CC)CCCN(C(=O)Cn1nnc(-c2ccc(OC)c(OC)c2)n1)C(C(=O)NC(C)(C)C)c1ccc(F)cc1 (configuration not stated)	x	32*	-22	-74	-54	-0.14	21*	39*
O=C(NC1CCCCC1)C(c1ccncc1)N(Cc1ccc2c(c1)OCO2)C(=O)c1cnsn1 (configuration not stated)	11	25*	-10	-24	-7	-0.15	28*	17
Oc1ccc(-c2n[nH]c(=S)n2Cc2ccccc2)cc1	4	-4	-6	4	15	0.44	x	x
Cc1ccc2c(c1)[nH]c1c(N3CCN(Cc4ccccc4)CC3)ncnc12	7	6	-10	-18	-13	-0.37	x	x
CCc1sc(C(=O)Nc2cc(Cl)ccc2N2CCCCC2)cc1C	8	21*	-15	-5	-3	-1.7	1	6
O=C(/C=C/c1ccccc1)C1=C(O)C(=O)N(CCO)C1c1ccccc1[N+](=O)[O-] (configuration not stated)	x	-2	-19	4	10	x	x	x
COc1ccc(C(=O)CN2C3=NCCCN3c3ccccc32)cc1OC	2	-2	-20	10	6	0.26	x	x
O=C(c1ccccc1)N1CN2CN(C(=O)c3ccccc3)CC([N+](=O)[O-])(C2)C1	1	-4	-18	-12	-9	0.95	x	x
COc1ccccc1CCNC(=O)CSc1ccc(-c2ccco2)nn1	x	22*	-27	-16	1	-0.68	2	2
O=C(Nc1cccc(Cl)c1)OCc1cn(-c2ccc(Cl)cc2)nn1	7	20*	-21	0	3	0.31	8	12
O=C(c1ccc2c(c1)OCO2)C1CCCN(Cc2cc(F)ccc2-n2cccn2)C1 (configuration not stated)	x	3	-22	-19	-19	-1.1	x	x
CCC1(C(=O)c2ccccc2)C(c2ccc([N+](=O)[O-])cc2)C1(C(=O)OC)C(=O)OC (configuration not stated)	9	22*	-14	-34	-8	-0.55	7	4
COc1ccc(C(=O)/C(C#N)=N/Nc2cccc([N+](=O)[O-])c2)cc1	x	26*	0	-15	-5	-5*	29*	17
COc1cc(OC)cc(C(=O)Nn2cc(C(=O)Nc3c(F)cccc3F)c3ccccc3c2=O)c1	1	2	-5	-9	-2	-0.39	x	x
CCCCOC(=O)C[N+](C)(C)CCOC1CC2CCC1(C)C2(C)C (configuration not stated)	5	28*	-11	-28	-9	1.5	8	9
COC(=O)CNC(c1ccccc1)c1cc(Br)ccc1NC(=O)OCc1ccccc1 (configuration not stated)	10	14	-6	-12	-24	0.41	x	x
CC(/C=N/n1c(COc2ccccc2)n[nH]c1=S)=C\c1ccccc1	11	31*	-14	-31	-30	7.8*	6	7
COc1ccc(-c2[nH]nc3c2C(c2ccoc2)C(C#N)=C(N)O3)cc1 (configuration not stated)	3	-2	-6	-7	-5	0.28	x	x
Cn1c(-c2ccc3c(c2)OCO3)cnc1NCc1cccc(Cl)c1	10	34*	-8	-6	-18	-0.69	12	12
COc1ccc(NC(=O)c2cccnc2SC)cc1OC	x	-2	-23	5	9	1.5	x	x
SMILES	NPY Y2 blocker	NPY Y1 blocker	Furin inhibitor	NPY-Y1 PAM-ag	NPY2 pot ag	Cl transport mod	NPY1 antag conf	NPY2 antag ctr
COc1ccc(CN2CCC(CO)(Cc3cccc(C(F)(F)F)c3)CC2)cc1Cn1cccn1	x	17	-26	-25	-11	0.032	x	x
CCCc1cc(C(=O)OC)c(NC(=O)c2cc(C)on2)s1	2	20*	-18	-20	8	-0.37	8	5
CCOCCCNS(=O)(=O)c1ccc(Br)cc1	0	-1	11	2	2	-0.44	x	x
COc1ccc(C2Nc3ccccc3C(=O)N2Cc2ccccc2)cc1COc1ccccn1 (configuration not stated)	14	36*	0	-4	-17	-0.66	4	6
S=C(NCc1ccccc1)NCc1ccccc1	1	-5	-8	-10	-7	0.04	x	x
CC(=O)Nc1sc(C)c(C)c1C(=O)OCC(=O)Nc1cc(S(=O)(=O)N2CCCCC2)ccc1Cl	1	4	-9	12	0	-0.73	x	x
Cc1ccc(NC(=O)Nc2c(Cl)cccc2Cl)cn1	x	x	-23	13	18	-1.4	x	x
COc1ccc2cc(C#N)c(N3CCN(Cc4nnnn4CCC(C)C)CC3)nc2c1	2	-1	-13	-17	-18	0.021	x	x
CCOc1cc(/C=N/n2nnnc2N)ccc1OCc1c(C)no[n+]1[O-]	7	21*	-15	0	-22	-0.16	9	9
C=CCc1ccccc1OCCSc1nc2ccc([N+](=O)[O-])cc2s1	11	21*	-20	2	-2	0.31	16	16
COC(=O)N/N=C/c1ccc([N+](=O)[O-])s1	0	-3	1	13	7	0.018	x	x
CC1CCCN(CCCOc2ccccc2-c2ccccc2)C1 (configuration not stated)	x	25*	-32	-5	-10	0.25	14	11
CC(C)(C)C(=O)OCc1cn(-c2ccc(Cl)cc2)nn1	5	3	-19	-4	-9	0.029	x	x
Cc1noc(NS(=O)(=O)c2ccc(NC(=O)c3ccc(OC(C)C)cc3)cc2)c1C	x	54*	-31	14	13	-0.46	-2	3
CC(C)Oc1ccc(CCNC(=O)CC2C(=O)NCCN2C)cc1 (configuration not stated)	x	x	-8	14	-17	0.45	x	x
O=C(NCc1ccco1)C1CCN(c2ccc(S(=O)(=O)N3CCOCC3)cc2[N+](=O)[O-])CC1	x	-1	-18	4	9	0.57	x	x
CC(=O)c1ccc(NC(=O)COC(=O)c2nc(Cl)ccc2Cl)cc1	x	7	-29	11	8	0.69	x	x
